This excerpt belongs to a sample that is enriched for hits.
XBP1 UPR activ = activators of adaptive arm of unfolded protein response (XBP1) | CHO-XBP1 luciferase reporter, IRE1-XBP1 UPR activation, luminescence; percent of tunicamycin response, DMSO as zero | activation, % at 20 µM | hit rate 0.33% among 330,000;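 active = versus positive control, 20 µM dose yields 30% or more activation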;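 note: 100% = tunicamycin at 10 µg/mL and 0% = DMSO only wells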
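Material – CHO cell line with stable XBP1 luciferase reporter · Buffer or medium – F12 plus 10% FBS · Compound – single point, 20 µM final compound, 1% DMSO · Schedule – 16-18 h cell attachment at 37 °C, then 6 h compound exposure · Signal – Steady-Glo luminescence read · Benchmarks – high control tunicamycin 10 µg/mL final, low control DMSO vehicle only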
CHOP inh = inhibitors of CHOP induction in ER stress response. AID 2732. hit rate 3.8% among 220,000. inhibition, % at 10 µM. CHO-K1 CHOP-promoter luciferase, tunicamycin-induced, 15-18 h;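 active = compounds that reduced the stress-induced luciferase reporter signal by more than about 70% of percent inhibition, limit read from the data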;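 note: 0% = tunicamycin plus vehicle and 100% = wells without tunicamycin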
Bfl-1 A1 inh = inhibitors of the anti-apoptotic protein A1, read as caspase activation | MEF A1-2A-BIM cells, Caspase-Glo 3/7 luminescence, 3 h; percent of clofoctol response, vehicle zero | caspase activation, % (test concentration not listed) | hit rate 0.066% among 330,000 | AID 2462;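 active = over half of replicate activation scores above 10%, or exactly half above 10 with the replicate mean above 10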
UPR CHOP act = activators of apoptotic arm of unfolded protein response (CHOP) | CHO-CHOP luciferase reporter, UPR activation, luminescence; percent of tunicamycin response over DMSO baseline | activation, % at 10 µM | hit rate 0.34% among 330,000 | AID 449763;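 active = at 10 µM dose, activation of 40% or more, normalized to positive control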;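 note: 100% = tunicamycin at 10 µg/mL and 0% = DMSO alone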
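Assay system: CHO-CHOP cells, stable luciferase reporter of PERK-eIF2a-CHOP signalling / Buffer or medium: F12 plus 10% serum / Compound dosing: one dose, 10 µM in 0.5% DMSO / Times: 6 h compound treatment, 37 °C / Technique: luciferase luminescence / Read-out: % reporter activation, DMSO baseline versus tunicamycin full activation / Benchmarks: tunicamycin and DMSO controls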
CHOP confirm = confirmation of CHOP induction inhibitors; shares compounds with CHOP inh; CHO-CHOP promoter luciferase reporter, tunicamycin-induced, luminescence; inhibition, % at 10 µM; hit rate 45% among 2,100; AID 504437;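 active = mean of three repeat readings of reporter signal inhibition above a set limit, cut at about 70% in these data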;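 note: 0% = tunicamycin plus vehicle and 100% = wells lacking tunicamycin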
An asterisk follows results filed as active; · = no result shown.

SMILES	XBP1 UPR activ	CHOP inh	Bfl-1 A1 inh	UPR CHOP act	CHOP confirm
O=C(c1nc2ccc(Cl)cn2c1CNCCn1ccnc1)N1CCCCCCC1	2	3	0	-1	·
Cc1ccc2nc(/C(C#N)=C\c3ccc(Oc4ccc([N+](=O)[O-])cn4)cc3)[nH]c2c1	·	97*	0	·	37
CC(C)C(=O)Nc1c2c(nn1-c1ccc(F)cc1)CS(=O)(=O)C2	-1	·	1	-1	·
CC(C)Oc1ccc(CNC(=S)N/N=C/c2ccc([N+](=O)[O-])cc2)cc1	0	98*	2	1	102*
Cc1cc(C)nc(-n2nc(C)c(Br)c2Nc2ccc(Br)cc2)n1	0	77*	-1	0	·
C/C(Cn1cnc([N+](=O)[O-])n1)=N\NC(=O)c1ccccc1O	-3	-25	1	-1	·
O=C1CC(c2ccccc2Br)c2cc3c(cc2N1)CCC3 (configuration not stated)	-1	101*	0	-1	41
CCOc1cc(/C=N/Nc2nc(=O)[nH]nc2C)ccc1O	3	-8	0	1	·
CCOC(=O)c1c2ccc(OCC(=O)N/N=C/c3ccc(Cl)cc3)cc2n2ccccc12	·	104*	·	·	0
COc1cc(/C=N\NC(=O)c2ccc(Cn3nc([N+](=O)[O-])c(Cl)c3C)o2)ccc1O	-1	-18	-1	1	·
O=C(c1ccco1)N1CCN(CC(O)COc2ccc(Br)cc2)CC1 (configuration not stated)	-3	·	-1	3	·
CCCCC(CC)Cn1c2nc3ccccc3nc2c2c(=N)oc(C)nc21 (configuration not stated)	·	106*	·	·	104*
CCc1ccc(OCC(=O)NNC(=O)CSc2ncnc3sc(C)c(C)c23)cc1	3	101*	1	1	13
CCC1CCCCN1S(=O)(=O)c1ccc(C(=O)Nc2nnc(C3CC3)o2)cc1 (configuration not stated)	-3	·	-2	2	·
CCC1CCCCN1c1nc(-c2ccncc2)nc2ccccc12 (configuration not stated)	4	99*	-1	1	15
N#Cc1c(Cl)c(Cl)c2nnc(-c3ccc(Br)cc3)n2c1Cl	0	104*	-1	1	-7
O=C(Nc1cccc(-c2nc3ncccc3o2)c1)c1sc2ccccc2c1Cl	1	104*	1	0	103*
Cc1cc2ccccc2n2c(SCC(=O)N3CCc4ccccc4C3)nnc12	-2	-10	-2	1	·
CC1(C)CC(=O)C(C=Nc2ccc3[nH]ncc3c2)=C(O)C1	6	21	1	1	·
CCOc1cc(/C=N/O)ccc1OCc1ccc([N+](=O)[O-])cc1	4	5	0	5	·
Cc1ccc(NC(=O)c2ccc(C)cc2)cc1	-3	·	-3	1	·
O=C1N/C(=N\N=C\c2cccs2)SC1Cc1ccc(Cl)cc1Cl (configuration not stated)	2	44	0	1	·
Cc1ccc2sc(NC(=O)c3cccc(N4C(=O)CCC4=O)c3)nc2c1C	6	·	1	4	·
Cc1ccc(C)c(NC(=O)C2CC3c4ccccc4C2c2ccccc23)c1 (configuration not stated)	-2	99*	0	0	16
CCc1ccc2c(COC(=O)c3n[nH]c4ccccc34)cc(=O)oc2c1	1	100*	-1	1	18
O=C(CCc1ccccc1)NC(=S)Nc1ccc2c(c1)C(=O)OC2	6	1	0	-1	·
Cc1nn(Cc2c(Cl)cccc2Cl)c(C)c1NC(=O)c1cc(C(C)C)on1	-3	·	-1	0	96*
COc1ccccc1N1CCN(c2ccc3ccccc3n2)CC1	-10	·	-3	1	·
CC(C)(C)C1CCC(C(=O)OCC(=O)c2ccc[nH]2)CC1 (configuration not stated)	-2	101*	1	4	100*

Compound activity as filed in PubChem BioAssay.
